According to ChEMBL document CHEMBL4689842, “EUbOPEN Chemogenomics Library wave 1” (2021):
Where “and” joins values, the source holds several entries; their conditions need not be identical. Equal entries are not always repeated.

System: Fibroblast
Test: Multiplex assay against human fibroblast
Format: toxicity, cell-based
In short: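 Per cents of healthy-nucleus cells form the tubulin, mitochondrial-mass and membrane-permeability phenotype values. Live cells were stained at seeding with Hoechst33342, BioTracker Green Microtubule Cytoskeleton Dye, MitoTracker Red and Annexin V Alexa Fluor 680. After compound addition they were imaged on a CQ1 microscope at 37°C and 5% CO2, and CellPathfinder machine-learning gating split them into Hoechst high-intensity objects or normal cells, normal cells into healthy, pyknosed or fragmented nuclei, and pyknosed cells into mitotic or apoptotic.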

[1] = 12 h, 1 µM, compound concentration 1 uM, replicate 1
[2] = 12 h, 1 µM, compound concentration 1 uM, replicate 2
[3] = 12 h, 10 µM, compound concentration 10 uM, replicate 1
[4] = 12 h, 10 µM, compound concentration 10 uM, replicate 2
[5] = 24 h, 1 µM, compound concentration 1 uM, replicate 1
[6] = 24 h, 1 µM, compound concentration 1 uM, replicate 2
[7] = 24 h, 10 µM, compound concentration 10 uM, replicate 1
[8] = 24 h, 10 µM, compound concentration 10 uM, replicate 2
[9] = 48 h, 1 µM, compound concentration 1 uM, replicate 1
[10] = 48 h, 1 µM, compound concentration 1 uM, replicate 2
[11] = 48 h, 10 µM, compound concentration 10 uM, replicate 1
[12] = 48 h, 10 µM, compound concentration 10 uM, replicate 2

Compound: Nc1c(C(=O)NCc2ccc(C(=O)NCCCC3CCCCC3)cc2)cnn1-c1ccccc1 [SR-318]
- Population Apoptotic (%) [1]: 63% and 53% and 61%
- Population Fragmented Nuclei (%) [1]: 20% and 26%
- Population Healthy Nuclei (%) [1]: 41% and 34%
- Population Hoechst High Intensity Objects (%) [1]: 10% and 11%
- Population Membrane Permeable-Phenotype (%) [1]: 34% and 21% and 18%
- Population Mitochondria Different-Phenotype (%) [1]: 6% and 7% and 9%
- Population Mitotic Cells (%) [1]: 36% and 46% and 38%
- Population Normal (%) [1]: 89% and 88%
- Population Pyknosed Nuclei (%) [1]: 38% and 44%
- Population Tubulin-Different-Phenotype (%) [1]: 46% and 39% and 51%
- Total Cell Count [1]: 128 and 123 and 142
- Population Fragmented Nuclei (%) [2]: 9% and 5% and 3%
- Population Healthy Nuclei (%) [2]: 83% and 75% and 91%
- Population Membrane Permeable-Phenotype (%) [2]: 6% and 5%
- Population Mitochondria Different-Phenotype (%) [2]: 8%
- Population Mitotic Cells (%) [2]: 50% and 87% and 100%
- Population Normal (%) [2]: 95% and 73% and 96%
- Population Tubulin-Different-Phenotype (%) [2]: 19% and 25% and 11%
- Total Cell Count [2]: 63 and 91 and 118
- Population Apoptotic (%) [3]: 65% and 54% and 56%
- Population Fragmented Nuclei (%) [3]: 20% and 24% and 14%
- Population Healthy Nuclei (%) [3]: 29% and 33% and 37%
- Population Hoechst High Intensity Objects (%) [3]: 8% and 10% and 20%
- Population Mitochondria Different-Phenotype (%) [3]: 24% and 47% and 43%
- Population Mitotic Cells (%) [3]: 34% and 45% and 43%
- Population Normal (%) [3]: 91% and 89% and 79%
- Population Pyknosed Nuclei (%) [3]: 50% and 42% and 47%
- Population Tubulin-Different-Phenotype (%) [3]: 88% and 76% and 85%
- Total Cell Count [3]: 94 and 140 and 136
- Population Apoptotic (%) [4]: 45% and 22% and 33%
- Population Fragmented Nuclei (%) [4]: 17% and 15% and 12%
- Population Healthy Nuclei (%) [4]: 69% and 58% and 72%
- Population Mitochondria Different-Phenotype (%) [4]: 55% and 51% and 60%
- Population Mitotic Cells (%) [4]: 54% and 77% and 66%
- Population Normal (%) [4]: 92% and 98%
- Population Pyknosed Nuclei (%) [4]: 13% and 25% and 15%
- Population Tubulin-Different-Phenotype (%) [4]: 50% and 56% and 67%
- Total Cell Count [4]: 71 and 90 and 91
- Population Apoptotic (%) [5]: 44% and 58% and 55%
- Population Fragmented Nuclei (%) [5]: 17% and 19% and 22%
- Population Healthy Nuclei (%) [5]: 46% and 43% and 44%
- Population Hoechst High Intensity Objects (%) [5]: 8% and 6% and 10%
- Population Membrane Permeable-Phenotype (%) [5]: 34% and 25% and 33%
- Population Mitochondria Different-Phenotype (%) [5]: 6% and 4% and 12%
- Population Mitotic Cells (%) [5]: 55% and 41% and 44%
- Population Normal (%) [5]: 91% and 93% and 89%
- Population Pyknosed Nuclei (%) [5]: 36% and 33%
- Population Tubulin-Different-Phenotype (%) [5]: 44% and 31% and 60%
- Total Cell Count [5]: 137 and 115 and 142
- Population Apoptotic (%) [6]: 25%
- Population Fragmented Nuclei (%) [6]: 6% and 3% and 4%
- Population Healthy Nuclei (%) [6]: 80% and 84% and 75%
- Population Membrane Permeable-Phenotype (%) [6]: 8% and 5%
- Population Mitochondria Different-Phenotype (%) [6]: 13% and 7%
- Population Mitotic Cells (%) [6]: 75%
- Population Normal (%) [6]: 94% and 97% and 77%
- Population Pyknosed Nuclei (%) [6]: 13% and 11% and 19%
- Population Tubulin-Different-Phenotype (%) [6]: 22% and 14% and 23%
- Total Cell Count [6]: 67 and 130 and 97
- Population Apoptotic (%) [7]: 66% and 45% and 56%
- Population Fragmented Nuclei (%) [7]: 15% and 18% and 29%
- Population Healthy Nuclei (%) [7]: 43% and 47% and 39%
- Population Hoechst High Intensity Objects (%) [7]: 16% and 12% and 11%
- Population Mitochondria Different-Phenotype (%) [7]: 31% and 48% and 42%
- Population Mitotic Cells (%) [7]: 33% and 54% and 43%
- Population Normal (%) [7]: 83% and 87% and 88%
- Population Pyknosed Nuclei (%) [7]: 40% and 33% and 30%
- Population Tubulin-Different-Phenotype (%) [7]: 76% and 87% and 86%
- Total Cell Count [7]: 105 and 118 and 143
- Population Apoptotic (%) [8]: 28% and 44% and 46%
- Population Fragmented Nuclei (%) [8]: 13% and 17% and 14%
- Population Healthy Nuclei (%) [8]: 65% and 62% and 66%
- Population Membrane Permeable-Phenotype (%) [8]: 9% and 7% and 3%
- Population Mitochondria Different-Phenotype (%) [8]: 58% and 57% and 66%
- Population Mitotic Cells (%) [8]: 71% and 55% and 53%
- Population Normal (%) [8]: 98% and 92%
- Population Pyknosed Nuclei (%) [8]: 21% and 20% and 18%
- Population Tubulin-Different-Phenotype (%) [8]: 41% and 30% and 61%
- Total Cell Count [8]: 104 and 67 and 97
- Population Apoptotic (%) [9]: 73% and 50% and 47%
- Population Fragmented Nuclei (%) [9]: 32% and 28% and 24%
- Population Healthy Nuclei (%) [9]: 43% and 48% and 60%
- Population Hoechst High Intensity Objects (%) [9]: 14% and 12%
- Population Membrane Permeable-Phenotype (%) [9]: 22% and 21% and 16%
- Population Mitochondria Different-Phenotype (%) [9]: 2% and 7%
- Population Mitotic Cells (%) [9]: 26% and 50% and 52%
- Population Normal (%) [9]: 85% and 87%
- Population Pyknosed Nuclei (%) [9]: 24% and 22% and 15%
- Population Tubulin-Different-Phenotype (%) [9]: 20% and 37% and 36%
- Total Cell Count [9]: 109 and 153 and 141
- Population Apoptotic (%) [10]: 100% and 83%
- Population Fragmented Nuclei (%) [10]: 22% and 27% and 14%
- Population Healthy Nuclei (%) [10]: 73% and 71% and 81%
- Population Hoechst High Intensity Objects (%) [10]: 16% and 13% and 11%
- Population Membrane Permeable-Phenotype (%) [10]: 18% and 13%
- Population Mitochondria Different-Phenotype (%) [10]: 5% and 4%
- Population Mitotic Cells (%) [10]: 0% and 16%
- Population Normal (%) [10]: 83% and 86% and 88%
- Population Tubulin-Different-Phenotype (%) [10]: 28% and 40% and 26%
- Total Cell Count [10]: 116 and 115 and 159
- Population Apoptotic (%) [11]: 71% and 75% and 64%
- Population Fragmented Nuclei (%) [11]: 36% and 33%
- Population Healthy Nuclei (%) [11]: 43% and 45% and 41%
- Population Hoechst High Intensity Objects (%) [11]: 20% and 19% and 17%
- Population Membrane Permeable-Phenotype (%) [11]: 12% and 4% and 3%
- Population Mitochondria Different-Phenotype (%) [11]: 40% and 45% and 36%
- Population Mitotic Cells (%) [11]: 28% and 25% and 35%
- Population Normal (%) [11]: 79% and 80% and 82%
- Population Pyknosed Nuclei (%) [11]: 19% and 21% and 25%
- Population Tubulin-Different-Phenotype (%) [11]: 81% and 83% and 82%
- Total Cell Count [11]: 92 and 116 and 150
- Population Fragmented Nuclei (%) [12]: 28% and 31% and 23%
- Population Healthy Nuclei (%) [12]: 66% and 63% and 71%
- Population Hoechst High Intensity Objects (%) [12]: 9% and 3%
- Population Membrane Permeable-Phenotype (%) [12]: 9% and 6%
- Population Mitochondria Different-Phenotype (%) [12]: 13% and 23% and 16%
- Population Mitotic Cells (%) [12]: 83% and 50% and 85%
- Population Normal (%) [12]: 90% and 96%
- Population Pyknosed Nuclei (%) [12]: 5% and 4%
- Population Tubulin-Different-Phenotype (%) [12]: 68% and 86%
- Total Cell Count [12]: 121 and 148 and 157
